Measured values reported in paper PMC4243704 (European journal of pharmaceutics and biopharmaceutics : …, 2013).
Read-outs that look alike come from different tables or passages of the source.

Legend:
[1] = In situ single-pass intestinal perfusion in mice; conditions: female, BALB/c, mouse, other: in situ single-pass intestinal (jejunal) perfusion, pH 6
mouse jejunum = experiment: In situ single-pass intestinal perfusion in mice
[2] = Enzymatic stability in Caco-2 cell homogenates; assay type: in vitro ADME; conditions: for Caco-2 cell homogenates t1/2: 500 μg/mL protein, 37 °C; for Stability in cell homogenate, D-prodrug relative to L-prodrug: Caco-2 cell homogenates (assigned from Table 2 ratios)
[3] = Chemical stability in simulated gastric fluid; assay type: physicochemical; conditions: for SGF t1/2: SGF pH 1.2, 37 °C
How it was run: (§1)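 Incubated in simulated gastric fluid (pH 1.2) or simulated intestinal fluid at 37 °C. Remaining prodrug measured over time by reverse-phase C18 HPLC (0.1% TFA water/acetonitrile gradient). t1/2 estimated by linear regression of pseudo-first-order plots of prodrug concentration vs time.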

AsPC-1 cells [4] = experiment: Cell proliferation assay; assay type: cell-based
How it was run: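 AsPC-1 cells seeded at 125,000/well and grown 24 h in RPMI-1640 + 10% FBS, then washed with pH 6.0 uptake buffer. Test compound 2-fold serially diluted (5 to 0.078 mmol/L) in that buffer and applied for 2 h at 37 °C; buffer alone served as 100% viability. After washing, 24 h recovery in medium. XTT/phenazine methosulfate read at 450 nm; GI50 from nonlinear fitting.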

Microsomal stability = assay type: in vitro ADME, human; conditions: for Human liver microsome t1/2: 500 μg/mL microsomal protein, NADPH, 37 °C
[5] = Chemical stability in pH 7.4 phosphate buffer; assay type: physicochemical; conditions: for Buffer pH 7.4 t1/2: phosphate buffer pH 7.4, 37 °C
How it was run: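 Non-enzymatic hydrolysis in 10 mmol/L phosphate buffer pH 7.4, triplicate wells, 37 °C up to 120 min. Aliquots quenched in acetonitrile with 0.1% TFA, filtered, and run on reverse-phase C18 HPLC (TFA water/acetonitrile gradient). t1/2 from linear regression of pseudo-first-order plots of prodrug concentration vs time.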

[6] = Chemical stability in simulated intestinal fluid; assay type: physicochemical; conditions: for SIF (pH 6.5) t1/2: 37 °C
How it was run: as §1

Caco-2 cells = experiment: Uptake study in Caco-2 cells; assay type: cell-based; conditions: for Gemcitabine (%) of species found in cells / Cytosine (%) of species found in cells / Prodrug (%) of species found in cells: Caco-2 uptake without Gly-Pro, 1 h
[7] = Enzymatic stability in AsPC-1 cell homogenates; assay type: in vitro ADME; conditions: for AsPC-1 cell homogenates t1/2: 500 μg/mL protein, 37 °C; for Stability in cell homogenate, D-prodrug relative to L-prodrug: AsPC-1 cell homogenates (assigned from Table 2 ratios)
Thymidine phosphorylase = molecular target: T1, Thymidine phosphorylase (Homo sapiens, UniProt P19971); experiment: Stability toward thymidine phosphorylase; assay type: in vitro ADME
T1 sequence (P19971 11-482): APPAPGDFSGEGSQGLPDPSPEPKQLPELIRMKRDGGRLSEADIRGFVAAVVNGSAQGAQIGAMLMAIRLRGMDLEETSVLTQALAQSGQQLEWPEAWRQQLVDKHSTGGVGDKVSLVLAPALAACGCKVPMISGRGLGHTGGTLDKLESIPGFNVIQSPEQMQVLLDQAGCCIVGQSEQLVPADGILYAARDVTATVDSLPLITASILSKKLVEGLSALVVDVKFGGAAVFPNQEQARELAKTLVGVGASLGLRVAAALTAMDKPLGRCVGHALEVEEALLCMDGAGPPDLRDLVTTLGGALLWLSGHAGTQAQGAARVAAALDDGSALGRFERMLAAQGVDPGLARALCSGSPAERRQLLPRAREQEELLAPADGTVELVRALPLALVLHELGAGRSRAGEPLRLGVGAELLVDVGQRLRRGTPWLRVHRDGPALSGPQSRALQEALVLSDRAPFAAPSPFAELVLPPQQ

[8] = Caco-2 cell monolayer permeability, apical-to-basolateral; assay type: in vitro ADME; conditions: human, Caco-2
How it was run: (§2)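 Caco-2 cells grown 21–24 days on collagen-coated PTFE inserts, TEER 550–600 Ω cm2. Apical MES (pH 6.0) and basolateral HEPES (pH 7.4) buffers, preincubated 15 min at 37 °C. 0.1 mM test compound in apical MES, ±10 mM Gly-Pro. Receiver sampled at 15–120 min at 37 °C with buffer replacement. Samples acidified with 0.1% TFA and analysed by HPLC.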

Caco-2 monolayer = experiment: as above; assay type: in vitro ADME
How it was run: as §2

AsPC-1 cells [9] = experiment: Uptake study in AsPC-1 cells; assay type: cell-based; conditions: for Gemcitabine (%) of species found in cells / Cytosine (%) of species found in cells / Prodrug (%) of species found in cells: AsPC-1 uptake, 100 μM, 1 h; for Uptake amount, D-prodrug relative to L-prodrug (higher): 100 μM drug solution
[10] = for Concentration in plasma, D-prodrug relative to L-prodrug (higher): mouse plasma after in situ perfusion, prodrug plus metabolites
[11] = read-out: GI50 AsPC-1, 2 h exposure at pH 6.0, 24 h recovery, XTT

Row | Compound | Gemcitabine (%) of species found in cells (Caco-2 cells) | Gemcitabine (%) of species found in cells (AsPC-1 cells [9]) | Caco-2 cell homogenates t1/2 [2] | Stability in cell homogenate, D-prodrug relative to L-prodrug [2] | SGF t1/2 [3] | Concentration in plasma, D-prodrug relative to L-prodrug (higher) [10] | GI50 (AsPC-1 cells [4]; [11]) | Human liver microsome t1/2 (Microsomal stability) | Buffer pH 7.4 t1/2 [5] | SIF (pH 6.5) t1/2 [6] | Uptake amount, D-prodrug lower than L-prodrug (Caco-2 cells; Caco-2 cells) | Cytosine (%) of species found in cells (Caco-2 cells) | Prodrug (%) of species found in cells (Caco-2 cells) | AsPC-1 cell homogenates t1/2 [7] | Stability in cell homogenate, D-prodrug relative to L-prodrug [7] | Thymidine phosphorylase t1/2 (Thymidine phosphorylase) | Uptake amount, D-prodrug relative to L-prodrug (higher) (AsPC-1 cells [9]; AsPC-1 cells) | Cytosine (%) of species found in cells (AsPC-1 cells [9]) | Prodrug (%) of species found in cells (AsPC-1 cells [9]) | other results
1 | Nc1ccn([C@@H]2O[C@H](CO)[C@@H](O)C2(F)F)c(=O)n1 [Gemcitabine, reference compound] | 50% | 90% |  |  |  |  |  |  |  |  |  |  |  |  |  |  |  |  |  | Papp at 90 min, 100 μM [1]: 2 ×10⁻⁶ cm/s; Peff, mouse perfusion (mouse jejunum; mouse jejunum, 100 μM, pH 6.0): 2.0 ± 0.2 ×10^−5 cm/s; half-life ([2]; human, Caco-2, pH 7.4): 105 ± 6.1 min; Degradation in SGF [3]: no significant degradation; half-life ([3]; simulated gastric fluid (SGF), pH 1.2): > 120 min; GI50 (AsPC-1 cells [4]; Homo sapiens, ASPC1, pH 6, read-out: GI50 AsPC-1): 10.2 ± 1.6 mM; half-life (Microsomal stability; human, human liver microsomes, pH 7.4): 45.3 ± 3.3 min; Degradation in pH 7.4 phosphate buffer ([5]; pH 7.4): no significant degradation; half-life ([5]; phosphate buffer, pH 7.4): > 120 min; Degradation in SIF [6]: no significant degradation; half-life ([6]; simulated intestinal fluid (SIF), pH 6.5): > 120 min; Difference in uptake amount with and without 10 mM Gly-Pro (Caco-2 cells; Caco-2 cells): did not exhibit the difference; half-life ([7]; human, AsPC-1 cell homogenates, pH 7.4): 33.7 ± 14.5 min; Resistance against thymidine phosphorylase (words) (Thymidine phosphorylase): rapidly cleaved; Resistance against thymidine phosphorylase (words) (Thymidine phosphorylase; listed as gemcitabine): did not display the resistance; half-life (Thymidine phosphorylase; thymidine phosphorylase, pH 7.4): 6 ± 1.8 min; Papp at 2 h, 0.1 mM [8]: 1 ± 0.2 ×10⁻⁶ cm/s; Difference in membrane permeability with and without 10 mM Gly-Pro (Caco-2 monolayer; Caco-2 monolayers): did not exhibit the difference; Species detected in the basolateral receiver compartment (Caco-2 monolayer; following transport across Caco-2 monolayers): only cytosine
2 | CC(C)[C@@H](N)C(=O)OC[C@H]1O[C@@H](n2ccc(N)nc2=O)C(F)(F)[C@@H]1O [5′-D-Valyl-gemcitabine] | 10% | 77% | 42.0 ± 17.5 min | 2.2 fold | >120 min | 2.3 fold | 2.2 ± 0.9 mM | 19.5 ± 4.4 min | >120 min | >120 min | 46% | 0% | 90% | 87.2 ± 13.5 min | 6.3 fold | >120 min | 3.1 fold | 4% | 19% | Prodrug concentration in blood ([10]; after in situ perfusion of mouse small intestine): highest; Dose linearity of uptake (AsPC-1 cells [9]; AsPC-1 cells, 50 μM vs 100 μM): exhibited the dose linearity
3 | Nc1ccn([C@@H]2O[C@H](COC(=O)[C@H](N)Cc3ccccc3)[C@@H](O)C2(F)F)c(=O)n1 [5′-D-Phenylalanyl-gemcitabine] | 31% | 87% | 21.7 ± 0.2 min | 10.9 fold | >120 min | 2.0 fold | 5.6 ± 1.1 mM | 6.6 ± 1.3 min | >120 min | >120 min | 70% | 0% | 69% | 63.9 ± 11.2 min | 9.4 fold | >120 min | 3.3 fold | 1% | 12% | Stability in human liver microsomes, D-prodrug relative to L-prodrug (Microsomal stability): 3.7 fold; Uptake enhancement relative to gemcitabine (AsPC-1 cells [9]; AsPC-1 cells, lower concentration (50 μM)): did not show the enhancement of uptake
4 | 5′-L-Valyl-gemcitabine | 15% | 11% | 19.5 ± 1.9 min |  | >120 min |  | 2 ± 0.8 mM | 27.8 ± 13.6 min | >120 min | >120 min |  | 0% | 85% | 13.8 ± 3.3 min |  | >120 min |  | 20% | 69% | Membrane permeability, L-prodrug better than D-prodrug (mouse jejunum; mouse in situ perfusion): 87%
5 | Nc1ccn([C@@H]2O[C@H](COC(=O)[C@@H](N)Cc3ccccc3)[C@@H](O)C2(F)F)c(=O)n1 [5′-L-Phenylalanyl-gemcitabine] | 18% | 84% | 2.0 ± 0.3 min |  | >120 min |  | 4.3 ± 1.5 mM | 1.8 ± 0.2 min | >120 min | >120 min |  | 0% | 82% | 6.8 ± 2.0 min |  | 31.9 ± 5.0 min |  | 10% | 6% | 
